In brackets after ≈: the same amount, converted by molar mass. Activity calls are given as the source filed them. No rule for the calls is given here.
Experiments:
[1] = system: Streptococcus pneumoniae; experiment: Antibacterial activity against Streptococcus pneumoniae by CLSI M07-A8 method; format: functional, organism-based
Method in brief: (§1)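 Broth microdilution MIC run per CLSI M07-A8 (2009).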

[2] = system: Staphylococcus aureus; experiment: Antibacterial activity against methicillin-resistant Staphylococcus aureus isolate A4.018 by CLSI M07-A8 method; format: functional
[3] = system: Streptococcus pyogenes; experiment: Antibacterial activity against Streptococcus pyogenes ATCC BAA-595 by CLSI M07-A8 method; format: functional; method in brief: as §1
[4] = system: Enterococcus faecalis; experiment: Antibacterial activity against Enterococcus faecalis ATCC 29212 by CLSI M07-A8 method; format: functional; method in brief: as §1
[5] = system: Enterococcus faecium; experiment: Antibacterial activity against Enterococcus faecium 7130724 by CLSI M07-A8 method; format: functional; method in brief: as §1

Row | Structure (SMILES) | Activity [1] | MIC [2] [µg/mL] | MIC [3] [µg/mL] | MIC [4] [µg/mL] | MIC [5] [µg/mL]
1 | CNC(=O)C[C@@H]1NC(=O)c2csc(n2)-c2ccc(-c3nc(NC(=O)c4ccc(C(=O)O)cc4)cs3)nc2-c2csc(n2)-c2csc(n2)[C@H]([C@@H](O)c2ccccc2)NC(=O)CNC(=O)c2nc(sc2COC)[C@H](C(C)C)NC(=O)c2nc1sc2C | Active | 0.125 (≈ 0.1 µM) | 4 (≈ 3.21 µM) | 0.125 (≈ 0.1 µM) | 0.125 (≈ 0.1 µM)
2 | CNC(=O)C[C@@H]1NC(=O)c2csc(n2)-c2ccc(-c3nc(NC(=O)c4ccc(C(=O)O)nc4)cs3)nc2-c2csc(n2)-c2csc(n2)[C@H]([C@@H](O)c2ccccc2)NC(=O)CNC(=O)c2nc(sc2COC)[C@H](C(C)C)NC(=O)c2nc1sc2C | Active | 4 (≈ 3.21 µM) | > 32 | 4 (≈ 3.21 µM) | 8 (≈ 6.42 µM)
3 | CNC(=O)C[C@@H]1NC(=O)c2csc(n2)-c2ccc(-c3nc(NC(=O)[C@H]4CC[C@@H](C(=O)O)CC4)cs3)nc2-c2csc(n2)-c2csc(n2)[C@H]([C@@H](O)c2ccccc2)NC(=O)CNC(=O)c2nc(sc2COC)[C@H](C(C)C)NC(=O)c2nc1sc2C | Active | 0.25 (≈ 0.2 µM) | 4 (≈ 3.2 µM) | 0.125 (≈ 0.1 µM) | 0.25 (≈ 0.2 µM)
4 | CNC(=O)C[C@@H]1NC(=O)c2csc(n2)-c2ccc(-c3nc(NC(=O)O[C@H]4C[C@H](C(=O)O)C4)cs3)nc2-c2csc(n2)-c2csc(n2)[C@H]([C@@H](O)c2ccccc2)NC(=O)CNC(=O)c2nc(sc2COC)[C@H](C(C)C)NC(=O)c2nc1sc2C | Active | 0.125 (≈ 0.101 µM) | 2 (≈ 1.61 µM) | 0.06 (≈ 0.0484 µM) | 0.06 (≈ 0.0484 µM)
5 | CNC(=O)C[C@@H]1NC(=O)c2csc(n2)-c2ccc(-c3nc(NC(=O)[C@H]4CC[C@@H](C(=O)O)C4)cs3)nc2-c2csc(n2)-c2csc(n2)[C@H]([C@@H](O)c2ccccc2)NC(=O)CNC(=O)c2nc(sc2COC)[C@H](C(C)C)NC(=O)c2nc1sc2C | Active | 0.25 (≈ 0.202 µM) | 4 (≈ 3.23 µM) | 0.25 (≈ 0.202 µM) | 0.25 (≈ 0.202 µM)
6 | CNC(=O)C[C@@H]1NC(=O)c2csc(n2)-c2ccc(-c3nc(NC(=O)O[C@H]4C[C@@H](C(=O)O)C[C@@H]4N)cs3)nc2-c2csc(n2)-c2csc(n2)[C@H]([C@@H](O)c2ccccc2)NC(=O)CNC(=O)c2nc(sc2COC)[C@H](C(C)C)NC(=O)c2nc1sc2C | Active | 2 (≈ 1.58 µM) | 2 (≈ 1.58 µM) | 1 (≈ 0.789 µM) | 4 (≈ 3.16 µM)
7 | CNC(=O)C[C@@H]1NC(=O)c2csc(n2)-c2ccc(-c3nc(NC(=O)C45CCC(C(=O)O)(CC4)CC5)cs3)nc2-c2csc(n2)-c2csc(n2)[C@H]([C@@H](O)c2ccccc2)NC(=O)CNC(=O)c2nc(sc2COC)[C@H](C(C)C)NC(=O)c2nc1sc2C | Active | 0.25 (≈ 0.196 µM) | 4 (≈ 3.13 µM) | 0.125 (≈ 0.0979 µM) | 0.25 (≈ 0.196 µM)
8 | CNC(=O)C[C@@H]1NC(=O)c2csc(n2)-c2ccc(-c3nc(NC(=O)O[C@H]4CC[C@@H](C(=O)O)CC4)cs3)nc2-c2csc(n2)-c2csc(n2)[C@H]([C@@H](O)c2ccccc2)NC(=O)CNC(=O)c2nc(sc2COC)[C@H](C(C)C)NC(=O)c2nc1sc2C | Active | 0.125 (≈ 0.0987 µM) | 1 (≈ 0.79 µM) | 0.125 (≈ 0.0987 µM) | 0.125 (≈ 0.0987 µM)
9 | CNC(=O)C[C@@H]1NC(=O)c2csc(n2)-c2ccc(-c3nc(C4=N[C@H](C(=O)N5CCC[C@H]5C(N)=O)CO4)cs3)nc2-c2csc(n2)-c2csc(n2)[C@H]([C@@H](O)c2ccccc2)NC(=O)CNC(=O)c2nc(sc2COC)[C@H](C(C)C)NC(=O)c2nc1sc2C | Active | 0.25 (≈ 0.194 µM) | 1 (≈ 0.775 µM) | 0.5 (≈ 0.387 µM) | 0.25 (≈ 0.194 µM)
10 | CNC(=O)C[C@@H]1NC(=O)c2csc(n2)-c2ccc(-c3nc(NC(=O)[C@H]4CC[C@@H]4C(=O)O)cs3)nc2-c2csc(n2)-c2csc(n2)[C@H]([C@@H](O)c2ccccc2)NC(=O)CNC(=O)c2nc(sc2COC)[C@H](C(C)C)NC(=O)c2nc1sc2C | Active | 0.25 (≈ 0.205 µM) | 4 (≈ 3.27 µM) | 0.25 (≈ 0.205 µM) | 0.5 (≈ 0.409 µM)
